Here are results for eight molecules from ChEMBL document CHEMBL1148277, “Synthesis and pharmacological evaluation of 3-(3,4-dichlorophenyl)-1-indanamine derivatives as nonselective ligands for biogenic amine transporters” (J Med Chem, 2004).

Bounds are passed on as bounds.

Assay [1] addresses T1, Sodium-dependent dopamine transporter (Rattus norvegicus, UniProt P23977). As to the kind of experiment: Binding affinity for DA transporter using [125I]RTI-55 in frozen rat caudate membranes. The class given is cell membranes. The essentials: (§1)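 Rat caudate membranes as stated in the lines. For NET binding, 5 mM KCl and 300 mM NaCl were added. Radioligand was in protease inhibitors (chymostatin, leupeptin, EDTA, EGTA). Ended by filtration over PEI-presoaked GF/B filters; Ki derived.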

Assay [2] deals with T2, Norepinephrine transporter (Rattus norvegicus, UniProt Q9WTR4). Put plainly: Displacement of from norepinephrine transporter of frozen rat caudate membranes. The class given is cell membranes, Membrane. Summed up: as §1
The target of assay [3] is T3, Sodium-dependent serotonin transporter (Rattus norvegicus, UniProt P31652). Put plainly: (§2) Displacement of [125I]RTI-55 from serotonin transporter of frozen rat caudate membranes. The class given is cell membranes, Membrane. Summed up: as §1
In general terms: Loss of bound radioactivity is the signal in a displacement assay; it reports binding, not function.

In assay [4] the target is T3, Sodium-dependent serotonin transporter. The description is as §2. The class given is cell membranes, Membrane. Summed up: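 Rat caudate membranes as stated in the lines. Incubated 18–24 h at 4 °C to equilibrium with radioligand and test drug in 55.2 mM sodium phosphate buffer, pH 7.4, with 1 mg/mL BSA. For NET binding, 5 mM KCl and 300 mM NaCl were added. Radioligand was in protease inhibitors (chymostatin, leupeptin, EDTA, EGTA). Ended by filtration over PEI-presoaked GF/B filters; Ki derived.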
The source holds these as a separate data set.

The target of assay [5] is T1, Sodium-dependent dopamine transporter. As to the kind of experiment: Reuptake inhibitory activity against dopamine DA transporter.
The target in assay [6] is T2, Norepinephrine transporter. As to the kind of experiment: Reuptake inhibitory activity against NE transporter. The class given is functional.
Assay [7] addresses T3, Sodium-dependent serotonin transporter. As to the kind of experiment: Reuptake inhibitory activity against Serotonin transporter. Summed up:
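[³H]5-HT uptake in crude synaptosomes from rat whole brain minus caudate, in Krebs phosphate buffer pH 7.4 with 1 mg/mL ascorbic acid and 50 μM pargyline. Stopped after 30 min by Tris-HCl/NaCl wash buffer and rapid GF/B filtration. Run twice, each in triplicate.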

The term Ki denotes a measure of affinity in units of concentration, obtained from inhibition or displacement. Higher therefore signals weaker binding.

T2 sequence (Q9WTR4 whole entry): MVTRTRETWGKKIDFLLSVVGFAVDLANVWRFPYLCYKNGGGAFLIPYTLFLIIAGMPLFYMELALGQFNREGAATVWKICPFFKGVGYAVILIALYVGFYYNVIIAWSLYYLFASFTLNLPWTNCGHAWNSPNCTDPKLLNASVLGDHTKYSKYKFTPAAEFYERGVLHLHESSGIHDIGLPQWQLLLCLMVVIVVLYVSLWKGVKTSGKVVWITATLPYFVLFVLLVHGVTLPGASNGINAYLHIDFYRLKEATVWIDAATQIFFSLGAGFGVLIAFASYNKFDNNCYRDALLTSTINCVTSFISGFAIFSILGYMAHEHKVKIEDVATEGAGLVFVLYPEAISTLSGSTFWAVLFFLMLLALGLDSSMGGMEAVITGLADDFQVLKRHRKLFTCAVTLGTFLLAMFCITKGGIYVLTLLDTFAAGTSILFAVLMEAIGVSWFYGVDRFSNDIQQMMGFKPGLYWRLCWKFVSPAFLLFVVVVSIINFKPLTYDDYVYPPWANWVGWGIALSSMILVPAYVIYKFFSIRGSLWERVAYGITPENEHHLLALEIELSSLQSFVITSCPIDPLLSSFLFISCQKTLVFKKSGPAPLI
T3 sequence (P31652 whole entry): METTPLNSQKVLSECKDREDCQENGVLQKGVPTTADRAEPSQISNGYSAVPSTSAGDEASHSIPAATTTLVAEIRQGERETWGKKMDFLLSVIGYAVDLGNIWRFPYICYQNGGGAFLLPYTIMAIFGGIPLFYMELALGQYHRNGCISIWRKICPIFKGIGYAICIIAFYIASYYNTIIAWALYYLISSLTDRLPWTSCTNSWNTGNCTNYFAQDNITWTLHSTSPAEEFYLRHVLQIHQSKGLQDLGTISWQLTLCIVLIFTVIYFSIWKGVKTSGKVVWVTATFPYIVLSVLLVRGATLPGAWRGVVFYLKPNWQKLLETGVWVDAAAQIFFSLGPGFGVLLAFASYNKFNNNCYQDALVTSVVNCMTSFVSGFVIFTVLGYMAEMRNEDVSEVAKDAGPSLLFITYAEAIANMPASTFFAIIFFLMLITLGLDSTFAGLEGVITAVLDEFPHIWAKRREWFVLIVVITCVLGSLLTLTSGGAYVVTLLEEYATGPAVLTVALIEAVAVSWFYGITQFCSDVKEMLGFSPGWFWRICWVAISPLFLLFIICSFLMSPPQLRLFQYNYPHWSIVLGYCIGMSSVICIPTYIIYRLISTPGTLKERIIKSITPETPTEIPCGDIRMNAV
T1 sequence (P23977 whole entry): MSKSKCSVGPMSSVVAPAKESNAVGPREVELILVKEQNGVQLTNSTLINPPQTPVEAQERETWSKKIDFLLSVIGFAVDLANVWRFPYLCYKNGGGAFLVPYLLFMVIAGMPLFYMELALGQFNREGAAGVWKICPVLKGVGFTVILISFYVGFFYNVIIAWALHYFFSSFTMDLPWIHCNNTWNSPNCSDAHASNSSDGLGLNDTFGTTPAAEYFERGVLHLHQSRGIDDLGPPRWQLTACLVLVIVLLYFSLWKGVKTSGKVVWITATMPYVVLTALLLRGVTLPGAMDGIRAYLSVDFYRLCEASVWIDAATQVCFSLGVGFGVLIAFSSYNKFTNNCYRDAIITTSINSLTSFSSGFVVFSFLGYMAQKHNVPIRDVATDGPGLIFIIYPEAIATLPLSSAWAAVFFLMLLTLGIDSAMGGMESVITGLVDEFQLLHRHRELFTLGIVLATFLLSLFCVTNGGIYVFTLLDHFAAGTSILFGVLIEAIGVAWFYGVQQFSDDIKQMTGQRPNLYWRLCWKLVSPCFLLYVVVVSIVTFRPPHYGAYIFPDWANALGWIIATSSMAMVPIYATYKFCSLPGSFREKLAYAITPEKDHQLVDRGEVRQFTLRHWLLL

Take `CNC1CC(c2ccc(Cl)c(Cl)c2)c2ccc(OC)cc21` (trans isomer): the figures for the Ki in assay [1], in assay [2] and in assay [3] were 12 nM, 15 nM and 1.1 nM, respectively.

For `CN[C@H]1C[C@H](c2ccc(Cl)c(Cl)c2)c2ccc(OC)cc21`, the Ki in assay [4] was found to be 51 nM; in assay [5] it was 600 nM; in assay [1], 600 nM; in assay [6], 650 nM; in assay [2], 820 nM; in assay [7] it was 109 nM.

With `CCN(CC)C1CC(c2ccc(Cl)c(Cl)c2)c2ccc(OC)cc21` (cis isomer), the Ki in assay [1] is 1310 nM; in assay [2], > 4700 nM; in assay [3] it was 26 nM.

As to `CCN(CC)C1CC(c2ccc(Cl)c(Cl)c2)c2ccc(OC)cc21` (trans isomer), the figures for the Ki in assay [1], in assay [2] and in assay [3] were 140 nM, 1010 nM and 1.3 nM, respectively.

As to `CN[C@@H]1C[C@@H](c2ccc(Cl)c(Cl)c2)c2ccc(OC)cc21`, the Ki in assay [5] is 12 nM; in assay [1], 9 nM; in assay [6], 34 nM; in assay [2], 7 nM; in assay [7], 19 nM; in assay [3], 0.7 nM.

For the molecule `CNC1CC(c2ccc(Cl)c(Cl)c2)c2ccc(OC)cc21` (cis isomer), the results for the Ki in assay [4], in assay [1] and in assay [2] were 0.3 nM, 96 nM and 170 nM, respectively.

Take `CCN(CC)C1CC(c2ccc(Cl)c(Cl)c2)c2ccc(O)cc21` (trans isomer): the Ki in assay [1] stood at 40 nM; in assay [2] it was 1330 nM; in assay [3], 0.7 nM.

As to `CNC1CC(c2ccc(Cl)c(Cl)c2)c2ccc(O)cc21` (trans isomer), the Ki in assay [1] is 11 nM; in assay [2], 24 nM; in assay [3], 3 nM.
